According to ChEMBL document CHEMBL1137287, “Peptidyl-urea based inhibitors of soluble epoxide hydrolases” (Bioorg Med Chem Lett, 2006):

Key:
[1] = target: T1, Bifunctional epoxide hydrolase 2 (Mus musculus, UniProt P34914); assay: Inhibition of mouse recombinant soluble Epoxide hydrolase
T1 sequence (P34914 whole entry): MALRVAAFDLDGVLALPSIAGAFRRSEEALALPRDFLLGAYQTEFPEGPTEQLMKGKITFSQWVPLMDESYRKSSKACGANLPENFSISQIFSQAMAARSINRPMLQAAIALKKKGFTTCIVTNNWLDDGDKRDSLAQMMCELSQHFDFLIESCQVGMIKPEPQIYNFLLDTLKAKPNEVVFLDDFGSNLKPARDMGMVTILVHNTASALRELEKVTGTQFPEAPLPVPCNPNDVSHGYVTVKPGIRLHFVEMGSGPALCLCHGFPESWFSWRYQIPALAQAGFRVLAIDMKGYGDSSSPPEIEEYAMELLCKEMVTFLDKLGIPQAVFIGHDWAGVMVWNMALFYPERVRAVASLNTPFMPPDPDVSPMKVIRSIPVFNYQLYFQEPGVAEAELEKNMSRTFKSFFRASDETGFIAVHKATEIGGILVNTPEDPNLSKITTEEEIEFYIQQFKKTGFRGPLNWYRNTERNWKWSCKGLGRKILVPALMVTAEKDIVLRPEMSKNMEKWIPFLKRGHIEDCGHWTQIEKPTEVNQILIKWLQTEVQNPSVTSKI

[2] = target: T2, Bifunctional epoxide hydrolase 2 (Homo sapiens, UniProt P34913); assay: Inhibition of human recombinant soluble Epoxide hydrolase
T2 sequence (P34913 whole entry): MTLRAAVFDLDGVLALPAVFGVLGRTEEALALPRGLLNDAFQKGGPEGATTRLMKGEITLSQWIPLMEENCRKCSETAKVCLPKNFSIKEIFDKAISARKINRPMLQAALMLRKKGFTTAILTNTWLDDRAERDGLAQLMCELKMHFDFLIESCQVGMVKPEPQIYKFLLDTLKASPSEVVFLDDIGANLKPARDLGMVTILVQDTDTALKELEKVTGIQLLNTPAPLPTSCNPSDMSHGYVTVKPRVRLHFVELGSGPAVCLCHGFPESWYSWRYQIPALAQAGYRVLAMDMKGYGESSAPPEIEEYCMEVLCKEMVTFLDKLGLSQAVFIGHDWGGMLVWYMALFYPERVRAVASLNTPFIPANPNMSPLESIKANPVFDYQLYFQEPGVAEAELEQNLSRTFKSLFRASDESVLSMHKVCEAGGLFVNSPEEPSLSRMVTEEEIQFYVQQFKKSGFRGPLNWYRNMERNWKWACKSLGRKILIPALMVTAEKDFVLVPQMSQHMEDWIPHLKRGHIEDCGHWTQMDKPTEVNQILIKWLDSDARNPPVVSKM

[3] = Solubility in sodium phosphate buffer at pH 7.4; type: physicochemical
Procedure, shortened: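 Solubility measured in sodium phosphate buffer, 100 mM, pH 7.4, following a previously described procedure.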

| IC50 [1] | IC50 [2] | solubility [3] | Compound |
| --- | --- | --- | --- |
| 0.15 µM | 2.7 µM |  | O=C(CCCCCNC(=O)NC1CCCCC1)N[C@@H](Cc1ccccc1)C(=O)O (stereo in doubt; form 1) |
| 1.4 µM | 17 µM | > 500 µM | CC(C)[C@H](NC(=O)CCCNC(=O)NC1CCCCC1)C(=O)O |
| 1 µM | 25 µM | > 500 µM | N=C(N)NCCC[C@H](NC(=O)CCCNC(=O)NC1CCCCC1)C(=O)O |
|  | 55 µM | > 500 µM | CC(C)[C@H](NC(=O)CCCCCNC(=O)NC12CC3CC(CC(C3)C1)C2)C(=O)O |
|  | > 100 µM | > 500 µM | CC(O)[C@H](NC(=O)CCCCCNC(=O)NC12CC3CC(CC(C3)C1)C2)C(=O)O (some centres undefined) |
|  | 0.88 µM | > 500 µM | CC(C)C[C@H](NC(=O)[C@H](Cc1ccccc1)NC(=O)CCCCCNC(=O)NC1CCCCC1)C(=O)O |
|  | 0.1 µM | > 500 µM | O=C(CCCCCNC(=O)NC1CCCCC1)N[C@@H](Cc1ccccc1)C(=O)N1CCC[C@H]1C(=O)O |
|  | 5.5 µM | > 500 µM | O=C(CCCCCNC(=O)NC1CCCCC1)N[C@@H](Cc1ccccc1)C(=O)N[C@@H](Cc1cnc[nH]1)C(=O)O |
| > 100 µM | > 100 µM | > 500 µM | O=C(O)CC[C@H](NC(=O)CNC(=O)NC1CCCCC1)C(=O)O |
|  | 0.23 µM | > 500 µM | O=C(CCCCCNC(=O)NC1CCCCC1)N[C@@H](Cc1ccccc1)C(=O)N[C@@H](Cc1ccc(O)cc1)C(=O)O |
| 8.4 µM |  | > 500 µM | O=C(CCCNC(=O)NC12CC3CC(CC(C3)C1)C2)N[C@@H](Cc1c[nH]c2ccccc12)C(=O)O |
|  | > 100 µM | > 500 µM | CCC(C)[C@H](NC(=O)CCCCCNC(=O)NC12CC3CC(CC(C3)C1)C2)C(=O)O (some centres undefined) |
| 51 µM | > 100 µM | > 500 µM | O=C(O)CC[C@H](NC(=O)CCCCCNC(=O)NC1CCCCC1)C(=O)O |
| > 100 µM |  | > 500 µM | O=C(O)C[C@H](NC(=O)CCCNC(=O)NC12CC3CC(CC(C3)C1)C2)C(=O)O |
| 0.11 µM | 3.2 µM |  | COC(=O)CCCCCNC(=O)NC1CCCCC1 |
| > 100 µM |  | > 500 µM | C[C@H](NC(=O)CCCNC(=O)NC12CC3CC(CC(C3)C1)C2)C(=O)O |
|  | 1.5 µM | > 500 µM | O=C(O)CNC(=O)[C@H](Cc1ccccc1)NC(=O)CCCCCNC(=O)NC1CCCCC1 |
|  | > 100 µM |  | O=C(O)CCCCCNC(=O)NC12CC3CC(CC(C3)C1)C2 |
|  | 41 µM | > 500 µM | O=C(CCCCCNC(=O)NC12CC3CC(CC(C3)C1)C2)N[C@@H](Cc1c[nH]c2ccccc12)C(=O)O |
| 18 µM | > 100 µM | > 500 µM | O=C(CNC(=O)NC1CCCCC1)N[C@@H](Cc1ccccc1)C(=O)O |

| IC50 [1] | IC50 [2] | solubility [3] | Compound |
| --- | --- | --- | --- |
|  | > 100 µM | > 500 µM | N=C(N)NCCC[C@H](NC(=O)CCCCCNC(=O)NC12CC3CC(CC(C3)C1)C2)C(=O)O |
|  | 0.13 µM | > 500 µM | CC[C@H](C)[C@H](NC(=O)[C@H](Cc1ccccc1)NC(=O)CCCCCNC(=O)NC1CCCCC1)C(=O)O |
|  | 0.87 µM | > 500 µM | CSCC[C@H](NC(=O)[C@H](Cc1ccccc1)NC(=O)CCCCCNC(=O)NC1CCCCC1)C(=O)O |
| 1.9 µM | 36 µM |  | O=C(O)CCCNC(=O)NC1CCCCC1 |
| 4.8 µM |  | > 500 µM | CSCC[C@H](NC(=O)CCCNC(=O)NC12CC3CC(CC(C3)C1)C2)C(=O)O |
|  | > 100 µM | > 500 µM | O=C(O)CC[C@H](NC(=O)CCCCCNC(=O)NC12CC3CC(CC(C3)C1)C2)C(=O)O |
|  | > 100 µM | > 500 µM | CSCC[C@H](NC(=O)CCCCCNC(=O)NC12CC3CC(CC(C3)C1)C2)C(=O)O |
| 82 µM |  | > 500 µM | O=C(NCCCC(=O)N1CCC[C@H]1C(=O)O)NC12CC3CC(CC(C3)C1)C2 |
| 0.8 µM |  | > 500 µM | O=C(CCCNC(=O)NC12CC3CC(CC(C3)C1)C2)N[C@@H](Cc1ccccc1)C(=O)O |
|  | 0.1 µM | > 500 µM | O=C(CCCCCNC(=O)NC1CCCCC1)N[C@@H](Cc1ccccc1)C(=O)N[C@@H](Cc1c[nH]c2ccccc12)C(=O)O |
|  | 1.8 µM |  | COC(=O)CCCCCNC(=O)NC12CC3CC(CC(C3)C1)C2 |
|  | > 100 µM | > 500 µM | O=C(O)C[C@H](NC(=O)CCCCCNC(=O)NC12CC3CC(CC(C3)C1)C2)C(=O)O |
| > 100 µM |  | > 500 µM | O=C(O)CNC(=O)CCCNC(=O)NC12CC3CC(CC(C3)C1)C2 |
|  | > 100 µM | > 500 µM | O=C(CCCCCNC(=O)NC12CC3CC(CC(C3)C1)C2)N[C@@H](Cc1cnc[nH]1)C(=O)O |
| 47 µM |  |  | O=C(CCCNC(=O)NC12CC3CC(CC(C3)C1)C2)N[C@@H](CO)C(=O)O |
|  | 2.1 µM | > 500 µM | N=C(N)NCCC[C@H](NC(=O)[C@H](Cc1ccccc1)NC(=O)CCCCCNC(=O)NC1CCCCC1)C(=O)O |
|  | 2.4 µM | > 500 µM | O=C(CCCCCNC(=O)NC1CCCCC1)N[C@@H](Cc1ccccc1)C(=O)N[C@@H](CO)C(=O)O |
| 30 µM |  | > 500 µM | CC(C)[C@H](NC(=O)CCCNC(=O)NC12CC3CC(CC(C3)C1)C2)C(=O)O |
| 16 µM |  | > 500 µM | N=C(N)NCCC[C@H](NC(=O)CCCNC(=O)NC12CC3CC(CC(C3)C1)C2)C(=O)O |
|  | 0.1 µM | > 500 µM | O=C(CCCCCNC(=O)NC1CCCCC1)N[C@@H](Cc1ccccc1)C(=O)N[C@@H](Cc1ccccc1)C(=O)O |

| IC50 [1] | IC50 [2] | solubility [3] | Compound |
| --- | --- | --- | --- |
|  | > 100 µM | > 500 µM | C[C@H](NC(=O)CCCCCNC(=O)NC12CC3CC(CC(C3)C1)C2)C(=O)O |
|  | 2.7 µM | > 500 µM | O=C(CCCCCNC(=O)NC12CC3CC(CC(C3)C1)C2)N[C@@H](Cc1ccccc1)C(=O)O |
| 1.3 µM |  | > 500 µM | CCC(C)[C@H](NC(=O)CCCNC(=O)NC12CC3CC(CC(C3)C1)C2)C(=O)O (some centres undefined) |
| > 100 µM | > 100 µM |  | O=C(O)CNC(=O)NC1CCCCC1 |
| 0.05 µM |  | > 500 µM | O=C(CCCNC(=O)NC12CC3CC(CC(C3)C1)C2)N[C@@H](Cc1cnc[nH]1)C(=O)O |
| 24 µM | > 100 µM |  | O=C(O)CCCCCNC(=O)NC1CCCCC1 |
|  | 0.26 µM | > 500 µM | C[C@H](NC(=O)[C@H](Cc1ccccc1)NC(=O)CCCCCNC(=O)NC1CCCCC1)C(=O)O |
| 18 µM |  | > 500 µM | O=C(CCCNC(=O)NC12CC3CC(CC(C3)C1)C2)N[C@@H](Cc1ccc(O)cc1)C(=O)O |
|  | 1 µM | > 500 µM | O=C(CCCCCNC(=O)NC1CCCCC1)N[C@@H](Cc1ccccc1)C(=O)O (stereo in doubt; form 2) |
|  | > 100 µM | > 500 µM | O=C(O)CC[C@H](NC(=O)[C@H](Cc1ccccc1)NC(=O)CCCCCNC(=O)NC1CCCCC1)C(=O)O |
|  | > 100 µM | > 500 µM | O=C(O)C[C@H](NC(=O)[C@H](Cc1ccccc1)NC(=O)CCCCCNC(=O)NC1CCCCC1)C(=O)O |
|  | > 100 µM | > 500 µM | O=C(NCCCCCC(=O)N1CCC[C@H]1C(=O)O)NC12CC3CC(CC(C3)C1)C2 |
| 15 µM |  | > 500 µM | CC(C)C[C@H](NC(=O)CCCNC(=O)NC12CC3CC(CC(C3)C1)C2)C(=O)O |
|  | > 100 µM | > 500 µM | O=C(CCCCCNC(=O)NC12CC3CC(CC(C3)C1)C2)N[C@@H](CO)C(=O)O |
| > 100 µM |  | > 500 µM | O=C(O)CC[C@H](NC(=O)CCCNC(=O)NC12CC3CC(CC(C3)C1)C2)C(=O)O |
|  | 1.3 µM | > 500 µM | C[C@H](O)[C@H](NC(=O)[C@H](Cc1ccccc1)NC(=O)CCCCCNC(=O)NC1CCCCC1)C(=O)O |
|  | 80 µM | > 500 µM | O=C(CCCCCNC(=O)NC12CC3CC(CC(C3)C1)C2)N[C@@H](Cc1ccc(O)cc1)C(=O)O |
|  | 0.1 µM | > 500 µM | CC(C)[C@H](NC(=O)[C@H](Cc1ccccc1)NC(=O)CCCCCNC(=O)NC1CCCCC1)C(=O)O |
|  | > 100 µM | > 500 µM | O=C(O)CNC(=O)CCCCCNC(=O)NC12CC3CC(CC(C3)C1)C2 |
|  | > 100 µM | > 500 µM | CC(C)C[C@H](NC(=O)CCCCCNC(=O)NC12CC3CC(CC(C3)C1)C2)C(=O)O |

| Compound | IC50 [1] | IC50 [2] | solubility [3] |
| --- | --- | --- | --- |
| O=C(O)CCCNC(=O)NC12CC3CC(CC(C3)C1)C2 | > 100 µM |  | > 500 µM |
